Measurements pooled from the literature.
PIK3CA E542K: Phosphatidylinositol 4,5-bisphosphate 3-kinase catalytic subunit alpha isoform (PIK3CA, Homo sapiens, UniProt P42336, E542K)
PIK3CA E545A: Phosphatidylinositol 4,5-bisphosphate 3-kinase catalytic subunit alpha isoform (PIK3CA, Homo sapiens, UniProt P42336, E545A)
PIK3CA: Phosphatidylinositol 4,5-bisphosphate 3-kinase catalytic subunit alpha isoform (PIK3CA, Homo sapiens, UniProt P42336)
PIK3CA H1047L: Phosphatidylinositol 4,5-bisphosphate 3-kinase catalytic subunit alpha isoform (PIK3CA, Homo sapiens, UniProt P42336, H1047L)
PIK3CA M1043I: Phosphatidylinositol 4,5-bisphosphate 3-kinase catalytic subunit alpha isoform (PIK3CA, Homo sapiens, UniProt P42336, M1043I)
PIK3CA E545K: Phosphatidylinositol 4,5-bisphosphate 3-kinase catalytic subunit alpha isoform (PIK3CA, Homo sapiens, UniProt P42336, E545K)

| SMILES | target | assay | setting | remaining binding |
| --- | --- | --- | --- | --- |
| c1cnn2ncc(-c3ccnc(N4CCC45COC5)n3)c2c1 | PIK3CA E542K | binding | 1 µM | 86% |
| O=C(NCCCN1CCOCC1)c1ccc(Nc2nccc(-c3cc4ccccc4s3)n2)cc1 | PIK3CA E542K | binding, competition with immobilised ligand | 1 µM | 41% |
| F[C@@H]1CCN(c2nccc(-c3cnn4ncccc34)n2)C1 | PIK3CA E545A | binding | 1 µM | 92% |
| FC(F)(F)Oc1cccc(-c2cnc3ccc(-c4ccncc4)nn23)c1 | PIK3CA | cell-free assay, competition with immobilised ligand | 5 µM | 35% |
| O=C(c1ccc(Nc2nccc(-c3cc4ccccc4s3)n2)cc1)N1CCC(N2CCCC2)CC1 | PIK3CA E542K | binding, competition with immobilised ligand | 1 µM | 99% |
| CCS(=O)(=O)c1cc2cc(C[C@](O)(CC(C)(C)c3ccc(F)cc3C(N)=O)C(F)(F)F)[nH]c2cn1 | PIK3CA H1047L | cell-free assay, competition with immobilised ligand | 1 µM | 96% |
| Nc1ncc2c(n1)-c1c([nH]c3ccc(C#CC4CC4)cc13)CCCC2 | Phosphatidylinositol 4,5-bisphosphate 3-kinase catalytic subunit alpha isoform (PIK3CA, Homo sapiens, UniProt P42336, C420R) | binding, competition with immobilised ligand | 1 µM | 86% |
| COc1cnc(Nc2cccc(S(N)(=O)=O)c2)nc1N1CCN(c2ccccc2)C(=O)C1 | PIK3CA M1043I | binding, competition with immobilised ligand | 1 µM | 85% |
| CCCOc1ccc([C@@H]2[C@@H](C(=O)O)[C@H](c3ccc4c(c3)OCO4)CN2CC(=O)Nc2c(CC)cccc2CC)cc1 | PIK3CA E545A | cell-free assay, competition with immobilised ligand | 1 µM | 92% |
| CN(C)c1ncc(F)c(-c2cnn3ncccc23)n1 | PIK3CA H1047L | binding | 1 µM | 100% |
| O=C(O)c1cc(-c2ccc(C3CCNCC3)cc2)c2ccc(-c3ccc(C(F)(F)F)cc3)cc2c1 | PIK3CA M1043I | cell-free assay, competition with immobilised ligand | 1 µM | 100% |
| CN1CCN(c2ccc(Nc3nccc(-c4cccc([N+](=O)[O-])c4)n3)cc2C(F)(F)F)CC1 | PIK3CA M1043I | binding | 10 µM | 35% |
| COc1cc(-c2cn(C3CCc4c(F)cccc4N(CC(F)(F)F)C3=O)nn2)ccc1-n1cnc(C)c1 (centres unmarked) | PIK3CA E545K | cell-free assay, competition with immobilised ligand | 1 µM | 70% |
| O=C(NCC1CCOCC1)c1n[nH]cc1NC(=O)c1c(F)cccc1F | PIK3CA E542K | binding, competition with immobilised ligand | 1 µM | 78% |
| CC(C)(O)c1cncc(-c2nc3ccc(F)cc3n2C2CC2)c1 | PIK3CA M1043I | cell-free assay, competition with immobilised ligand | 1 µM | 100% |
| CN(C)c1nccc(-c2cnn3ncccc23)n1 | PIK3CA H1047L | binding | 1 µM | 73% |
| Cn1nc(C(=O)NCc2ccc(C(=O)O)cc2)cc1-c1ccc2[nH]ccc2c1 | Phosphatidylinositol 4,5-bisphosphate 3-kinase catalytic subunit alpha isoform (PIK3CA, Homo sapiens, UniProt P42336, Q546K) | cell-free assay, competition with immobilised ligand | 0.1 µM | 76% |
| CN(CCCC(F)(F)F)c1nccc(-c2cnn3ncccc23)n1 | PIK3CA E545K | binding | 1 µM | 100% |
| Cc1cnc(Nc2ccc(C(=O)N3CCC(N4CCCC4)CC3)cc2)nc1-c1cc2ccccc2s1 | PIK3CA | binding, competition with immobilised ligand | 1 µM | 97% |
| N[C@H]1CCN(c2nccc(-c3cnn4ncccc34)n2)C1 | PIK3CA E545A | binding | 1 µM | 100% |
| Cc1nc(Cc2cccc(C(F)(F)F)c2)sc1-c1ccc(C(N)=O)nc1 | PIK3CA E545A | cell-free assay, competition with immobilised ligand | 1 µM | 100% |
| C[C@H]1CCN(c2nccc(-c3cnn4ncccc34)n2)C1 | PIK3CA E545A | binding | 1 µM | 100% |
| C=CC(=O)N1CCC(C(=O)NCC(=O)N2CCN(c3nc(-c4cnc(N)nc4C(F)F)nc(N4CCOCC4)n3)CC2)CC1 | Phosphatidylinositol 4,5-bisphosphate 3-kinase catalytic subunit alpha isoform (PIK3CA, Homo sapiens, UniProt P42336, H1047Y) | binding, competition with immobilised ligand | 1 µM | 5.9% |
